Reference: ChEMBL document CHEMBL4270599, “Synthesis of a 3'-C-ethynyl-β-d-ribofuranose purine nucleoside library: Discovery of C7-deazapurine analogs as potent antiproliferative nucleosides” (Eur J Med Chem, 2018)

Legend:
CCRF-CEM = assay: Antiproliferative activity against human CEM cells after 72 hrs by Coulter counter method; type: functional, cell-based
How it was run: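 Cell count assay in 96-well microtiter plates; (5–7.5) × 10⁴ tumor cells per well plus test compound. Cells proliferated at 37 °C in humidified CO₂-controlled atmosphere, 48 h for murine leukemia L1210, 72 h for human lymphocytic CEM and cervix carcinoma HeLa. Counted by Coulter counter; IC₅₀ is the concentration that inhibits proliferation by 50%.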

HOP-62 [1] = assay: Cytotoxicity against human HOP62 cells after 48 hrs by SRB assay; type: functional; settings: HOP-62, 48 h
NCI-H322M = assay: Cytotoxicity against human NCI-H322M cells after 48 hrs by SRB assay; type: functional
HCC 2998 = assay: Cytotoxicity against human HCC2998 cells after 48 hrs by SRB assay; type: functional; settings: HCC 2998, 48 h
Malme-3M = assay: Cytotoxicity against human MALME-3M cells after 48 hrs by SRB assay; type: functional
SK-MEL-28 [2] = assay: Cytotoxicity against human SK-MEL-28 cells after 48 hrs by SRB assay; type: functional; settings: SK-MEL-28, 48 h
TK-10 [3] = assay: Cytotoxicity against human TK10 cells after 48 hrs by SRB assay; type: functional; settings: TK-10, 48 h
DU-145 = assay: Cytotoxicity against human DU145 cells after 48 hrs by SRB assay; type: functional; settings: DU-145, 48 h
HL-60(TB) = assay: Growth inhibition of human HL-60(TB) cells assessed as cell growth at 10^-8 M incubated for 48 hrs by sulforhodamine B assay relative to control; type: functional; settings: HL-60, 48 h, read-out: Activity
K562 [4] = assay: Growth inhibition of human K562 cells assessed as cell growth at 10^-8 M incubated for 48 hrs by sulforhodamine B assay relative to control; type: functional; settings: K562, 48 h, read-out: Activity
EKVX = assay: Growth inhibition of human EKVX cells assessed as cell growth at 10^-8 M incubated for 48 hrs by sulforhodamine B assay relative to control; type: functional; settings: read-out: Activity
SF-268 = assay: Growth inhibition of human SF268 cells assessed as cell growth at 10^-8 M incubated for 48 hrs by sulforhodamine B assay relative to control; type: functional; settings: SF-268, 48 h, read-out: Activity
U-251 [5] = assay: Growth inhibition of human U251 cells assessed as cell growth at 10^-8 M incubated for 48 hrs by sulforhodamine B assay relative to control; type: functional; settings: U-251, 48 h, read-out: Activity
SK-MEL-28 [6] = assay: Growth inhibition of human SK-MEL-28 cells assessed as cell growth at 10^-8 M incubated for 48 hrs by sulforhodamine B assay relative to control; type: functional; settings: SK-MEL-28, 48 h, read-out: Activity
SK-MEL-5 = assay: Growth inhibition of human SK-MEL-5 cells assessed as cell growth at 10^-8 M incubated for 48 hrs by sulforhodamine B assay relative to control; type: functional; settings: SK-MEL-5, 48 h, read-out: Activity
K562 [7] = assay: Growth inhibition of human K562 cells assessed as cell growth at 10^-7 M incubated for 48 hrs by sulforhodamine B assay relative to control; type: functional; settings: K562, 48 h, read-out: Activity
NCI-H460 = assay: Growth inhibition of human NCI-H460 cells assessed as cell growth at 10^-7 M incubated for 48 hrs by sulforhodamine B assay relative to control; type: functional; settings: NCI-H460, 48 h, read-out: Activity
OVCAR-8 = assay: Growth inhibition of human OVCAR8 cells assessed as cell growth at 10^-7 M incubated for 48 hrs by sulforhodamine B assay relative to control; type: functional; settings: OVCAR-8, 48 h, read-out: Activity
NCI/ADR-RES = assay: Growth inhibition of human NCI/ADR-RES cells assessed as cell growth at 10^-7 M incubated for 48 hrs by sulforhodamine B assay relative to control; type: functional; settings: read-out: Activity
TK-10 [8] = assay: Growth inhibition of human TK10 cells assessed as cell growth at 10^-7 M incubated for 48 hrs by sulforhodamine B assay relative to control; type: functional; settings: TK-10, 48 h, read-out: Activity
HOP-62 [9] = assay: Growth inhibition of human HOP62 cells assessed as cell growth at 10^-6 M incubated for 48 hrs by sulforhodamine B assay relative to control; type: functional; settings: HOP-62, 48 h, read-out: Activity
SF-295 = assay: Growth inhibition of human SF295 cells assessed as cell growth at 10^-6 M incubated for 48 hrs by sulforhodamine B assay relative to control; type: functional; settings: SF-295, 48 h, read-out: Activity
U-251 [10] = assay: Growth inhibition of human U251 cells assessed as cell growth at 10^-6 M incubated for 48 hrs by sulforhodamine B assay relative to control; type: functional; settings: U-251, 48 h, read-out: Activity
M14 = assay: Growth inhibition of human M14 cells assessed as cell growth at 10^-6 M incubated for 48 hrs by sulforhodamine B assay relative to control; type: functional; settings: M14, 48 h, read-out: Activity
PC-3 = assay: Growth inhibition of human PC3 cells assessed as cell growth at 10^-6 M incubated for 48 hrs by sulforhodamine B assay relative to control; type: functional; settings: PC-3, 48 h, read-out: Activity
BT-549 = assay: Growth inhibition of human BT549 cells assessed as cell growth at 10^-6 M incubated for 48 hrs by sulforhodamine B assay relative to control; type: functional; settings: BT-549, 48 h, read-out: Activity
MOLT-4 = assay: Growth inhibition of human MOLT4 cells assessed as cell growth at 10^-5 M incubated for 48 hrs by sulforhodamine B assay relative to control; type: functional; settings: MOLT-4, 48 h, read-out: Activity
TK-10 [11] = assay: Growth inhibition of human TK10 cells assessed as cell growth at 10^-4 M incubated for 48 hrs by sulforhodamine B assay relative to control; type: functional; settings: TK-10, 48 h, read-out: Activity
UACC-62 [12] = assay: Growth inhibition of human UACC62 cells assessed as cell growth at 10^-8 M incubated for 48 hrs by sulforhodamine B assay relative to control; type: functional; settings: UACC-62, 48 h, read-out: Activity
UACC-62 [13] = assay: Growth inhibition of human UACC62 cells assessed as cell growth at 10^-7 M incubated for 48 hrs by sulforhodamine B assay relative to control; type: functional; settings: UACC-62, 48 h, read-out: Activity
A549 = assay: Growth inhibition of human A549/ATCC cells assessed as cell growth at 10^-4 M incubated for 48 hrs by sulforhodamine B assay relative to control; type: functional; settings: A549, 48 h, read-out: Activity
[14] = read-out: pLC50 (the source's name) (converted)
[15] = read-out: LC50 (the source's name)

Compound: C#C[C@@]1(O)[C@@H](CO)O[C@@H](n2ccc3c(N)ncnc32)[C@@H]1O
- IC50 (CCRF-CEM): 0.71 µM
- TGI (HOP-62 [1]; read-out: TGI): 7.91 µM
- GI50 (HOP-62 [1]; read-out: pGI50 (converted)): 2.04 µM
- CC50 (HOP-62 [1]; [14]): > 100 µM
- TGI (HOP-62 [1]; read-out: pTGI (converted)): 7.94 µM
- TGI (NCI-H322M; read-out: TGI): 6.08 µM
- GI50 (NCI-H322M; read-out: pGI50 (converted)): 1.29 µM
- CC50 (NCI-H322M; [14]): 50.1 µM
- TGI (NCI-H322M; read-out: pTGI (converted)): 6.03 µM
- TGI (HCC 2998; read-out: TGI): 3.12 µM
- GI50 (HCC 2998; read-out: pGI50 (converted)): 1.45 µM
- CC50 (HCC 2998; [14]): 6.76 µM
- TGI (HCC 2998; read-out: pTGI (converted)): 3.09 µM
- GI50 (Malme-3M; read-out: GI50): 1.68 µM
- TGI (Malme-3M; read-out: TGI): 5.55 µM
- GI50 (Malme-3M; read-out: pGI50 (converted)): 1.66 µM
- CC50 (Malme-3M; [14]): 30.9 µM
- TGI (Malme-3M; read-out: pTGI (converted)): 5.5 µM
- CC50 (SK-MEL-28 [2]; [15]): > 100 µM
- TGI (SK-MEL-28 [2]; read-out: TGI): 20.2 µM
- GI50 (SK-MEL-28 [2]; read-out: pGI50 (converted)): 3.98 µM
- TGI (SK-MEL-28 [2]; read-out: pTGI (converted)): 20 µM
- CC50 (TK-10 [3]; [15]): > 100 µM
- TGI (TK-10 [3]; read-out: TGI): 9.48 µM
- GI50 (TK-10 [3]; read-out: pGI50 (converted)): 2.63 µM
- TGI (TK-10 [3]; read-out: pTGI (converted)): 9.55 µM
- CC50 (DU-145; [15]): > 100 µM
- TGI (DU-145; read-out: TGI): 6.55 µM
- GI50 (DU-145; read-out: pGI50 (converted)): 0.562 µM
- TGI (DU-145; read-out: pTGI (converted)): 6.61 µM
- growth at 0.01 µM (HL-60(TB)): 97%
- growth at 0.01 µM (K562 [4]): 103%
- growth at 0.01 µM (EKVX): 87%
- growth at 0.01 µM (SF-268): 99%
- growth at 0.01 µM (U-251 [5]): 102%
- growth at 0.01 µM (SK-MEL-28 [6]): 93%
- growth at 0.01 µM (SK-MEL-5): 102%
- growth at 0.1 µM (K562 [7]): 93%
- growth at 0.1 µM (NCI-H460): 91%
- growth at 0.1 µM (OVCAR-8): 106%
- growth at 0.1 µM (NCI/ADR-RES): 92%
- growth at 0.1 µM (TK-10 [8]): 110%
- growth at 1 µM (HOP-62 [9]): 77%
- growth at 1 µM (SF-295): 74%
- growth at 1 µM (U-251 [10]): 80%
- growth at 1 µM (M14): 73%
- growth at 1 µM (PC-3): 45%
- growth at 1 µM (BT-549): 80%
- growth at 10 µM (MOLT-4): 2%
- growth at 100 µM (TK-10 [11]): -5%
- growth at 0.01 µM (UACC-62 [12]): 97%
- growth at 0.1 µM (UACC-62 [13]): 101%
- growth at 100 µM (A549): 3%
